The record followed here is ChEMBL document CHEMBL1177636, “Optimization of isochromanone based urotensin II receptor agonists” (Bioorg Med Chem, 2010).

Activity calls are given as the source filed them. The calls are words filed in the database; no cut-off is given here.

Common to all, as to type: functional, cell-based
Experiment [1] has as its target T1, Urotensin-2 receptor (Homo sapiens) (UniProt Q9UKP6).
T1 sequence (whole entry): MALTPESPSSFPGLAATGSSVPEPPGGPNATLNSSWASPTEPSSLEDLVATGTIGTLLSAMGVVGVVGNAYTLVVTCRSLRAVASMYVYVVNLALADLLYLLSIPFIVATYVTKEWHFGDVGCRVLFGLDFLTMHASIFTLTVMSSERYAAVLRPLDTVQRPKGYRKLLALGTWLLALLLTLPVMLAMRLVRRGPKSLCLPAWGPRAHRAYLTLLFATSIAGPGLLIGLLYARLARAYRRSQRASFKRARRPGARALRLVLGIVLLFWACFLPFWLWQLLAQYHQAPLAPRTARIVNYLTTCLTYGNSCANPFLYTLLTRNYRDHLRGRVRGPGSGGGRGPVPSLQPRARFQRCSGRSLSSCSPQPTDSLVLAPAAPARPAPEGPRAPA
The experiment in a line: Agonist activity against human urotensin 2 receptor expressed in […] cells assessed as beta-galactosidase activity after 5 days by R-SAT assay relative to Urotensin-2. In a few lines:
(§1)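 R-SAT in NIH-3T3 cells grown to 80% confluence in DMEM with 10% bovine calf serum, then transfected for 18 h with human UII receptor plus a β-galactosidase marker. Cells were frozen and thawed into DMEM with 0.4% calf serum and 30% UltraCulture, then incubated with compound for 5 days in 5% CO₂. Reporter read at 420 nm. Eight doses in triplicate, 2–5 EC₅₀ determinations, reported as mean ± SD; efficacy normalized to UII = 100%.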

Another experiment addresses T2, Urotensin-2 receptor (Homo sapiens, UniProt Q9UKP6).
T2 sequence (Q9UKP6 whole entry): T1 sequence (whole entry)
The experiment in a line: (§2) Agonist activity against human urotensin 2 receptor expressed in […] cells assessed as beta-galactosidase activity after 5 days by R-SAT assay. In a few lines:
as §1

The target of experiment [2] is T1, Urotensin-2 receptor (Homo sapiens). Described as §2. In a few lines:
as §1

Experiment [3] addresses Somatostatin receptor type 1 (Homo sapiens) (UniProt P30872). The experiment can be described thus: Agonist activity against human SST1 receptor expressed in […] cells assessed as beta-galactosidase activity at 3 uM after 5 days by R-SAT assay.
Experiment [4] addresses Somatostatin receptor type 4 (Homo sapiens) (UniProt P31391). The experiment can be described thus: Agonist activity against human SST4 receptor expressed in […] cells assessed as beta-galactosidase activity at 3 uM after 5 days by R-SAT assay.

Somatostatin receptor type 1 (Homo sapiens), sequence (P30872 whole entry): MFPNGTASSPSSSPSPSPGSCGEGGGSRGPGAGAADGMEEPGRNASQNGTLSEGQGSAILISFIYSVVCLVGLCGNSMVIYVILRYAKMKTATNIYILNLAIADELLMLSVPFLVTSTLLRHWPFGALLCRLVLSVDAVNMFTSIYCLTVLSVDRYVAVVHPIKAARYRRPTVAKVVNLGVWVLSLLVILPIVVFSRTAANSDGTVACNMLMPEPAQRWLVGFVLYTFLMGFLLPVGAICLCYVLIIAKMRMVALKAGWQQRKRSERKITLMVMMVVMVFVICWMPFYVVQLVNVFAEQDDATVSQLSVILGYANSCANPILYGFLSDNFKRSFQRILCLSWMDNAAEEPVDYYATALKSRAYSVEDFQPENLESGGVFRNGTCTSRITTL
Somatostatin receptor type 4 (Homo sapiens), sequence (P31391 whole entry): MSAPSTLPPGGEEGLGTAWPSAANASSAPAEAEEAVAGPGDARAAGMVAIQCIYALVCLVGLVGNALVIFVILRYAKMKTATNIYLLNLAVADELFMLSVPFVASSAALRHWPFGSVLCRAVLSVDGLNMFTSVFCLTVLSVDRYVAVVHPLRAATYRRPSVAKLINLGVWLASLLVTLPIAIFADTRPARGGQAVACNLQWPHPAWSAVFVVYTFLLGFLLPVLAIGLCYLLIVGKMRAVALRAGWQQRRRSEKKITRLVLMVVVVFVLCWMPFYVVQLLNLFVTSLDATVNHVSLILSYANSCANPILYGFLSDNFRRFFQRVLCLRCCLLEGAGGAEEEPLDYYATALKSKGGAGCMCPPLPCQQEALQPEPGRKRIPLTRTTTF

For `CN(C)CCC1(c2ccc(Cl)cc2)Cc2ccccc2CO1` (stereo unspecified), the Efficacy in experiment [1] was found to be 110%. Also, at Urotensin-2 receptor, the EC50 was 0.501 µM.
For `CC(C)N1C(=O)c2ccccc2CC1(CCN(C)C)c1ccc(Cl)cc1` (stereo unspecified), in experiment [1], the Efficacy was 145%. In addition, the EC50 on Urotensin-2 receptor is 2.24 µM.
`CN(C)CCC1(c2ccc(Cl)cc2)Cc2ccc3ccccc3c2C(=O)O1` (stereo unspecified): the Efficacy in experiment [1] came out at 124%. Further, the EC50 on Urotensin-2 receptor was 1.15 µM.
On to `CNCCC1(c2ccc(Cl)cc2)Cc2ccccc2C(=O)O1` (stereo unspecified), for which, in experiment [1], the Efficacy is 46%. The EC50 on Urotensin-2 receptor is 1.95 µM.
Regarding `COc1cccc2c1CC(CCN(C)C)(c1ccc(Cl)cc1)N(C)C2=O` (stereo unspecified), in experiment [1], the Efficacy was 151%. For the same compound, the EC50 on Urotensin-2 receptor is 1.17 µM.
On to `CN(C)CCC1(c2cccc(-c3ccccc3)c2)Cc2ccccc2C(=O)O1` (stereo unspecified), for which the Efficacy in experiment [1] worked out at 50%. Moreover, the EC50 at Urotensin-2 receptor is 1.41 µM.
Consider `CN(C)CCC1(c2cccc(Br)c2)Cc2ccccc2C(=O)O1` (stereo unspecified), for which the Efficacy in experiment [1] was found to be 68%. Moreover, on Urotensin-2 receptor, the half-maximal effective concentration (EC50) was 2.95 µM.
For `CN(C)CCC1(c2ccc(C#Cc3ccccc3)cc2)Cc2ccccc2C(=O)O1` (stereo unspecified), the Efficacy entry in experiment [1] is “inactive”. In experiment [2], the pEC50 result is “inactive”.
With `COc1cc(OC)cc(C2(CCN(C)C)Cc3cc(C)c(C)cc3C(=O)O2)c1` (stereo unspecified), the Efficacy in experiment [1] amounted to 156%. Besides, the 50% effective concentration (EC50) at Urotensin-2 receptor is 5.25 µM.
As to `Cc1cc2c(cc1C)CC(CCN(C)C)(c1ccc3ccccc3c1)OC2` (stereo unspecified), the Efficacy in experiment [1] stood at 49%. In addition, on Urotensin-2 receptor, the EC50 is 0.263 µM.
Consider `CN(C)CCC1(c2ccc(-c3ccccc3)cc2)Cc2ccccc2C(=O)O1` (stereo unspecified), for which the Efficacy entry in experiment [1] is “inactive”. For the same compound, the pEC50 result in experiment [2] is “inactive”.
Take `CN(C)CCC1(c2ccc(Br)cc2)Cc2ccccc2C(=O)O1` (stereo unspecified): in experiment [1], the Efficacy worked out at 127%. The EC50 on Urotensin-2 receptor was 0.933 µM.
Take `CN(C)CCC1(c2ccc(Cl)cc2)Cc2ccccc2C(=O)N1C` (stereo unspecified): the Efficacy in experiment [1] is 152%. The EC50 at Urotensin-2 receptor was 2.29 µM.
As for `COc1ccc2c(c1C)CC(CCN(C)C)(c1ccc(Cl)cc1)OC2=O` (stereo unspecified), the Efficacy in experiment [1] turned out to be 118%. The EC50 on Urotensin-2 receptor is 1.74 µM.
Take `CN(C)CCC1(c2ccc(Cl)cc2)Cc2cc(-c3ccccc3)ccc2C(=O)O1` (stereo unspecified): in experiment [1], the Efficacy entry is “inactive”. The pEC50 result in experiment [2] was “inactive”.
With `CN(C)CCC1(c2ccc(Cl)c(Cl)c2)Cc2ccccc2C(=O)O1` (stereo unspecified), the Efficacy in experiment [1] was 172%. Besides, at Urotensin-2 receptor, the EC50 was 0.676 µM.
As to `C[N+](C)(C)CCC1(c2ccc(Cl)cc2)Cc2ccccc2C(=O)O1` (stereo unspecified), the Efficacy in experiment [1] amounted to 118%. For the same compound, the EC50 on Urotensin-2 receptor is 3.8 µM.
On the same counts, the results for `C=CCN(C)CCC1(c2ccc(Cl)cc2)Cc2ccccc2C(=O)O1` (stereo unspecified) are 77% and 4.17 µM.
On to `Cc1cc2c(cc1C)CC(CCN(C)C)(c1ccc(Cl)cc1)OC2` (stereo unspecified), for which the Efficacy in experiment [1] was 47%. In addition, the EC50 on Urotensin-2 receptor was 0.692 µM.
Take `COc1ccc2c(c1)CC(CCN(C)C)(c1ccc(Cl)cc1)OC2=O` (stereo unspecified): the Efficacy in experiment [1] is 165%. Also, the EC50 at Urotensin-2 receptor is 0.955 µM.
Turning to `Cc1cc2c(cc1C)C(=O)OC(CCN(C)C)(c1ccc3ccccc3c1)C2` (stereo unspecified), the Efficacy in experiment [1] was found to be 126%. The EC50 at Urotensin-2 receptor is 0.148 µM.
For `C=CCN(CC=C)c1ccc(C2(CCN(C)C)Cc3ccccc3C(=O)O2)cc1` (stereo unspecified), in experiment [1], the Efficacy result is “inactive”. Further, in experiment [2], the pEC50 result was “inactive”.
Consider `C=CCN(CC=C)c1cccc(C2(CCN(C)C)Cc3ccccc3C(=O)O2)c1` (stereo unspecified), for which the Efficacy in experiment [1] came to 55%. Also, on Urotensin-2 receptor, the EC50 is 2.4 µM.
Regarding `C=CCN(CC=C)c1ccc2c(c1)CC(CCN(C)C)(c1ccc(Cl)cc1)OC2=O` (stereo unspecified), the Efficacy in experiment [1] was 132%. Moreover, the EC50 at Urotensin-2 receptor was 0.724 µM.
The corresponding values for `CN(C)CCC1(c2ccc(Oc3ccccc3)cc2)Cc2ccccc2C(=O)O1` (stereo unspecified) are 54% and 1.15 µM.
Take `Cc1cc2c(cc1C)C(=O)OC(CCN(C)C)(c1ccc(Cl)c(Cl)c1)C2` (stereo unspecified): the Efficacy in experiment [1] was found to be 98%. Further, the outcome in experiment [3] was inactive. Further, in experiment [4], the Activity is 31%. Further, the EC50 at Urotensin-2 receptor is 0.0513 µM.
For the compound `COc1cccc(C2(CCN(C)C)Cc3cc(C)c(C)cc3C(=O)O2)c1` (stereo unspecified), the Efficacy in experiment [1] was determined as 149%. Besides, the EC50 at Urotensin-2 receptor was 2.88 µM.

For orientation: EC50 means the midpoint of the concentration-response curve.
